Results as given in publication PMC10408732 (Anesthesia and Analgesia, 2023).
Where two headings read alike, the source gives them in different places. One block for each compound: values may come before it.

Columns and labels:
rat α7 nAChR [1] = molecular target: T1, rat α7 nAChR (Rattus norvegicus, UniProt Q05941); assay: Two-electrode voltage clamp at rα7 nAChRs expressed in Xenopus laevis oocytes; format: cell-based
[2] = same software; cited from earlier work
[3] = system: oxaliplatin-induced neuropathic pain in mice; settings: oxaliplatin model; cited from earlier work
[4] = system: oxaliplatin-induced neuropathic pain in mice; assay: Oxaliplatin-induced neuropathic pain, cold plate test; format: in vivo
In short: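 Male CD-1 mice, n = 10/condition, given oxaliplatin 2.4 mg/kg i.p. in 5% glucose, 5 days/week for 2 weeks. On day 15: baseline cold plate, then oral test compound (1, 3, 10 or 30 mg/kg, or a two-compound combination at 30 mg/kg each) in 1% carboxymethyl cellulose. Hind-paw licking latency every 15 min for 60–75 min, 30 s cutoff; mean ± SEM; 1-way ANOVA with Bonferroni.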

mice [5] = assay: Effect on pain threshold, cold plate test; format: in vivo; settings: acute or repeated (7 days) 30 mg/kg, P > .05 vs vehicle
mice [6] = assay: Effect on pain threshold, hot plate test; format: in vivo; settings: acute or repeated (7 days) 30 mg/kg, P > .05 vs vehicle
mice [7] = assay: Rota-rod test; format: in vivo
In short: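 Rota-rod, mice n = 5/condition. Test compound 30 mg/kg, single dose (tested right after) or daily for 7 days (tested day 8); vehicle controls. Falls from the rod counted over a 30 s test, every 15 min for 1 h. Mice with <3 or >6 falls in the pretest were excluded.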

rat α9α10 nAChR = rat α9α10 nAChR (Rattus norvegicus, UniProt P43144+Q9JLB5); assay: Two-electrode voltage clamp at rα9α10 nAChRs expressed in Xenopus laevis oocytes; format: cell-based; settings: for IC50: Inhibition IC50 (μM), −80 mV
human CaV2.2 channel [8] = molecular target: T2, human CaV2.2 channel (Homo sapiens, UniProt Q00975); assay: Whole-cell patch clamp recording of CaV2.2 channels expressed in HEK293T cells; format: cell-based
In short: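 Human CaV2.2 transiently expressed in HEK293T cells; whole-cell patch clamp at room temperature 24–48 h after transfection. Bath: 10 mM BaCl2, 30 mM TEA-Cl, pH 7.35. Pipette (2–3 MΩ): K-gluconate with 5 mM EGTA, pH 7.2. Ba2+ currents evoked from −80 mV by steps to −10 or −15 mV at 0.1 Hz, in the absence and presence of test compound.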

rat α7 nAChR [9] = molecular target: T1, rat α7 nAChR; settings: rα7, same conditions, cited from earlier work
human CaV2.2 channel [10] = molecular target: T2, human CaV2.2 channel; settings: cited from earlier work
[11] = acute, single dose 30 mg/kg, counted every 15 min for 1 h, P > .05 vs vehicle
[12] = read-out: inhibition of ACh-evoked currents
[13] = oxaliplatin-treated mice, 30 mg/kg oral, cold plate test

Sequence of rat α9α10 nAChR (P43144 26-479): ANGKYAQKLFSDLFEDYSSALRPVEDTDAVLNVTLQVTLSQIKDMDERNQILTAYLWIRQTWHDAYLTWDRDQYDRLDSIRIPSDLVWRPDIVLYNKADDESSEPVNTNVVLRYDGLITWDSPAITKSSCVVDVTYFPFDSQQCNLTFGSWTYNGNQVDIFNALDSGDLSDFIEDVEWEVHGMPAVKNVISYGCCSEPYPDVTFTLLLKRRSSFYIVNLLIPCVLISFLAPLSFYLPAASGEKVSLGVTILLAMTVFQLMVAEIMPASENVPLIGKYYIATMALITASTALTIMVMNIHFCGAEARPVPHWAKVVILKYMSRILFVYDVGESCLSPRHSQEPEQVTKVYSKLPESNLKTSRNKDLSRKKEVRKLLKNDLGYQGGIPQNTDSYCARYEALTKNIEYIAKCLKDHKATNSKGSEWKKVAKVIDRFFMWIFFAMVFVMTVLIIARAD
Sequence of rat α9α10 nAChR (Q9JLB5 25-447): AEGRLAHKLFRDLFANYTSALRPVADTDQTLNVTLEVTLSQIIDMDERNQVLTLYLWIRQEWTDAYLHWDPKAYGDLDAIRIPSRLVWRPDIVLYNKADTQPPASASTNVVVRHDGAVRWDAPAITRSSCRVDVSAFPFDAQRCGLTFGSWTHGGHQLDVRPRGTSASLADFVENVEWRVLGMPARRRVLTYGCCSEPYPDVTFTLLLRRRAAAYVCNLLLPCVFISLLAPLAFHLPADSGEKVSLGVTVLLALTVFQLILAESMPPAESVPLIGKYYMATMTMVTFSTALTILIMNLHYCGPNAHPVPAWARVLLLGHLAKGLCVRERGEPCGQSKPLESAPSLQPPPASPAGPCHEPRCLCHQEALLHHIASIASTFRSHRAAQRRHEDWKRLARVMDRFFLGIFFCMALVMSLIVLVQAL
T2 sequence (Q00975 whole entry): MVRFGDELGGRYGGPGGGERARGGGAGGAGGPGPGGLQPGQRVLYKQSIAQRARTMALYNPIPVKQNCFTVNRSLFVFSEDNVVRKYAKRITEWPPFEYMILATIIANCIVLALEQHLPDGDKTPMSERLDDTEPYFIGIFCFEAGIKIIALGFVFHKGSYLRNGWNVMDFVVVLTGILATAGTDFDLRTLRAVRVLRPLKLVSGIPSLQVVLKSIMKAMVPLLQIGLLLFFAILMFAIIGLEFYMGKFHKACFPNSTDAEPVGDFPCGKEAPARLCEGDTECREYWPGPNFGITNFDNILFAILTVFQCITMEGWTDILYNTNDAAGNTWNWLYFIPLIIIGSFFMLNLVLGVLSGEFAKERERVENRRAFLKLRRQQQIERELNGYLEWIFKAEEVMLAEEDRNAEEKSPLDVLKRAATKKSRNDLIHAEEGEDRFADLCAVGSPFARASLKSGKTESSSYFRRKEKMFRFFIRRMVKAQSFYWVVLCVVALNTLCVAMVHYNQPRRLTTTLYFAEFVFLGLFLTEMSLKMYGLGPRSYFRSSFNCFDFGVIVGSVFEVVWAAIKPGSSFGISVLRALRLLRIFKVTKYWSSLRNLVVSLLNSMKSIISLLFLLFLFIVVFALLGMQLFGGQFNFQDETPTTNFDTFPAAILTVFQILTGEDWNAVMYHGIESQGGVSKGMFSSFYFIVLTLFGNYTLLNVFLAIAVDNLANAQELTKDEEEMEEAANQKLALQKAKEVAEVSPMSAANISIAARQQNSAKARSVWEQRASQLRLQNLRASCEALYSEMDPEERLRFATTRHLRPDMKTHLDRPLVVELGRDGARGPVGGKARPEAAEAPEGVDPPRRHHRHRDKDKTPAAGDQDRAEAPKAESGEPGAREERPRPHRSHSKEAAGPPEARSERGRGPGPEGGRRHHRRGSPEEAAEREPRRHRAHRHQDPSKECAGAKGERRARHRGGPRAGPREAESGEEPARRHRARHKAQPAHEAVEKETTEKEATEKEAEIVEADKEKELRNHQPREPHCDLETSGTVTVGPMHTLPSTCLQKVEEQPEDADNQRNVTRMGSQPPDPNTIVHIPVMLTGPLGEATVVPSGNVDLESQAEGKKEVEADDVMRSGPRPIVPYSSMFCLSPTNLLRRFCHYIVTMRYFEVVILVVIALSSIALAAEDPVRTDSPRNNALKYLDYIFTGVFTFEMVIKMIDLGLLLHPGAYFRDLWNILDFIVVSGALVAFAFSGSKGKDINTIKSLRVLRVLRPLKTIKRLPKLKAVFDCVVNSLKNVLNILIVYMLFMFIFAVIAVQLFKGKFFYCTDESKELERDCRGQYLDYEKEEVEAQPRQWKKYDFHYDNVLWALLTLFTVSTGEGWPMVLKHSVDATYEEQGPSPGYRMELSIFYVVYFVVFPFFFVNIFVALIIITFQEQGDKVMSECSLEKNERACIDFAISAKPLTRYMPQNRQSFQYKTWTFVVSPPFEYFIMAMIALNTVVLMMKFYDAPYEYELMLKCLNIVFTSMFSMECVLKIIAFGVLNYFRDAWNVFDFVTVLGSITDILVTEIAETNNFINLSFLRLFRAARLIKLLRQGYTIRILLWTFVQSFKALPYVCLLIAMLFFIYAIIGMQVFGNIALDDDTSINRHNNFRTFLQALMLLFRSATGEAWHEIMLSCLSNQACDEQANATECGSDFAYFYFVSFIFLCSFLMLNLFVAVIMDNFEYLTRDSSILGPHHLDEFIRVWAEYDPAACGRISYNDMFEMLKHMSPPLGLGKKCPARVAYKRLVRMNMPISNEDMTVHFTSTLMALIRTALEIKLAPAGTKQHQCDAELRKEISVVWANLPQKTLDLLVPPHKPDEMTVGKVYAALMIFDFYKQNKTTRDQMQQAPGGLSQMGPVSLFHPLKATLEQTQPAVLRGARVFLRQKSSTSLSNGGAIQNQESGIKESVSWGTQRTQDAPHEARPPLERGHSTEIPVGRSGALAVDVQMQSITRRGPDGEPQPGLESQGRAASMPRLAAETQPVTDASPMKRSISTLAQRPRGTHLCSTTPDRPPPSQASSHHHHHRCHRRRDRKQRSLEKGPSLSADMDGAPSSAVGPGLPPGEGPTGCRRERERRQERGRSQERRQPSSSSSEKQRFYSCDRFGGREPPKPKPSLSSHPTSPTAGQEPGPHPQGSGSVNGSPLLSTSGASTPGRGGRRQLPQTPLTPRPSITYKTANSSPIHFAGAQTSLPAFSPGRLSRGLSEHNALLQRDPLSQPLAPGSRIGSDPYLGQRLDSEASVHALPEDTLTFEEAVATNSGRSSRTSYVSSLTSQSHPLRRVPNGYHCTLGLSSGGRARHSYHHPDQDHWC
T2 sequence (P54284 whole entry partner): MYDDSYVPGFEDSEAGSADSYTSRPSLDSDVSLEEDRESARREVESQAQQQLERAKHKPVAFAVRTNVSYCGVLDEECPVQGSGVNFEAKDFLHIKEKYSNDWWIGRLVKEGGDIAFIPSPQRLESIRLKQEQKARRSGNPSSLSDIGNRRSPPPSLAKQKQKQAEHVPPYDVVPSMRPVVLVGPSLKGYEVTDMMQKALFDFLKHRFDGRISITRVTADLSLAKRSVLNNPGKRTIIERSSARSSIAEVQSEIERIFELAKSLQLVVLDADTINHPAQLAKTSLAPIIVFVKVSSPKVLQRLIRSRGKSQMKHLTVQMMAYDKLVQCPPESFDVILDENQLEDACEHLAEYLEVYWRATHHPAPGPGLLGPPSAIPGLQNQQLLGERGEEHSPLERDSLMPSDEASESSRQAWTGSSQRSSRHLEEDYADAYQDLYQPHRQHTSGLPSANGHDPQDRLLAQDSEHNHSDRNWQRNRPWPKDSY
T2 sequence (P54289 25-1103 partner): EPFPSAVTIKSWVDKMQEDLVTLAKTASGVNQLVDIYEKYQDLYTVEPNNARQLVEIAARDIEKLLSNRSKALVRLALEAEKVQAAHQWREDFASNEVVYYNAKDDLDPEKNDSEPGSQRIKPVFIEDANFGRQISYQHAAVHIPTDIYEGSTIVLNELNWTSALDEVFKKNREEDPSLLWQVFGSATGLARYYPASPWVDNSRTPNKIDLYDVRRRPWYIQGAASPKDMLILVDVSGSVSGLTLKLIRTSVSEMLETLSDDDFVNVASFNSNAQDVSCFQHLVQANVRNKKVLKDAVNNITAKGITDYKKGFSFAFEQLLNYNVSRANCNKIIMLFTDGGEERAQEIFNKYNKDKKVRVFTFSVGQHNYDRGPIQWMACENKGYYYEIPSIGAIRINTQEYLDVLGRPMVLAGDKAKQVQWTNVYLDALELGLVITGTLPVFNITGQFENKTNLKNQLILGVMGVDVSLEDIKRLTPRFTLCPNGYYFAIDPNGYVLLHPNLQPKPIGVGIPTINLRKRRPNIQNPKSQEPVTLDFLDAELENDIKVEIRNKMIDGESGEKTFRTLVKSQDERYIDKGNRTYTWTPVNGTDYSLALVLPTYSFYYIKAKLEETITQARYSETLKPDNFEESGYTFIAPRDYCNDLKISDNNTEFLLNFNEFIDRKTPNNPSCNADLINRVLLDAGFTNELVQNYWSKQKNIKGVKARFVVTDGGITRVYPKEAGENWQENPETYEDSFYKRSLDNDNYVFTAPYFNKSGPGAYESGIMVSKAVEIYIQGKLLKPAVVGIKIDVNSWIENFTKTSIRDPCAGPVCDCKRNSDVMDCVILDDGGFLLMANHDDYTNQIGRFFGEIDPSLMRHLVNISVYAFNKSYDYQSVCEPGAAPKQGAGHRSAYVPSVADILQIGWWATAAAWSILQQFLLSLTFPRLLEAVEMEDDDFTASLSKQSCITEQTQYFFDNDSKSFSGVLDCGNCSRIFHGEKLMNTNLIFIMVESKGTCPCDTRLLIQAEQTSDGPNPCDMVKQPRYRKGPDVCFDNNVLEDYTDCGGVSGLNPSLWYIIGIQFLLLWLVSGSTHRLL

Compound: O=C1[O][Pt]2([NH][C@@H]3CCCC[C@H]3[NH]2)[O]C1=O [Oxaliplatin, reference compound]
- IC50 (rat α7 nAChR [1]; read-out: Inhibition IC50, rα7, agonist ACh 30 µM, −80 mV): 200 µM
- IC50 (rat α7 nAChR [1]; read-out: Inhibition IC50, rα7, agonist nicotine 25 µM): 200 µM

Compound: O=C(/C=C/c1ccco1)N1CCc2ccccc21 [DM489, (E)-3-(furan-2-yl)-1-(indolin-1-yl)prop-2-en-1-one]
- LogBBB [2]: 0.17
- active dose (antinociceptive activity) [3]: 10 mg/kg

- pain threshold for cold stimuli (mice [5]): did not change the pain threshold
- pain threshold for heat stimuli (mice [6]): did not change the pain threshold
- IC50 (rat α7 nAChR [1]): 15.1 ± 1.8 µM
- inhibition at 10 µM (rat α7 nAChR [1]; read-out: inhibition of ACh-evoked current amplitude): ~40%
- Inhibition nH (rat α7 nAChR [1]; rα7, agonist ACh 30 µM): < 1.5
- IC50 (rat α9α10 nAChR; rα9α10, agonist ACh 10 µM): 41 ± 4 µM
- IC50 (rat α9α10 nAChR; rα9α10, agonist ACh 100 µM): 36 ± 4 µM
- inhibition at 30 µM (rat α9α10 nAChR; [12]): ~45%
- fold higher antagonist potency than that for DM497 (rat α9α10 nAChR; α9α10 nAChR): > 8 fold
- IC50 (human CaV2.2 channel [8]): 93 ± 16 µM
Compound: Cc1ccc(N(C)C(=O)/C=C/c2ccco2)cc1 [DM490, (E)-3-(furan-2-yl)-N-methyl-N-(p-tolyl)acrylamide]
- activity on oxaliplatin-treated animals (cold plate test) ([4]; 30 mg/kg oral, alone): without inducing any activity on oxaliplatin-treated animals
- endurance time (number of falls per 30 seconds) (mice [7]; [11]): did not modify the endurance time
- endurance time (number of falls per 30 seconds) (mice [7]; repeated, 30 mg/kg daily for 7 days, day 8, P > .05 vs vehicle): did not modify the endurance time

- EC50 (rat α7 nAChR [1]): 86 ± 10 µM
- Emax (rat α7 nAChR [1]; read-out: maximal efficacy at rα7 nAChRs): 196%
- potentiation of ACh-evoked currents (rat α7 nAChR [1]; rα7, 30 µM ACh, 100 µM compound): ~ 100%
- Potentiation nH (rat α7 nAChR [1]; rα7, agonist ACh 30 µM): ~2
- IC50 (rat α9α10 nAChR; rα9α10, agonist ACh 10 µM): 340 ± 21 µM
- IC50 (rat α9α10 nAChR; rα9α10, agonist ACh 100 µM): 369 ± 21 µM
- inhibition at 300 µM (rat α9α10 nAChR; [12]): 40%
- inhibitory activity at the CaV2.2 channel (in words) (human CaV2.2 channel [8]; CaV2.2 channel): minimal effect
- inhibition at 300 µM (human CaV2.2 channel [8]; HEK-293T, read-out: inhibition of whole-cell Ba2+ currents, hCaV2.2, at 300 µM): ~20%
Compound: Cc1ccc(NC(=O)/C=C/c2cccs2)cc1 [DM497, (E)-3-(thiophen-2-yl)-N-(p-tolyl)acrylamide]
- activity when administered alone (cold plate test) ([4]; mice without oxaliplatin, 10 mg/kg): without inducing any activity when administered alone
- active dose (antinociceptive activity) ([4]; oxaliplatin model, this work): 10 mg/kg
- onset of antinociceptive activity ([4]; oxaliplatin-treated mice, 10 mg/kg oral, cold plate test): 30 min
- extent of the antinociceptive effect at 30 mg/kg compared to 10 mg/kg [4, 13]: without changing the extent of the antinociceptive effect
- onset of antinociceptive activity [4, 13]: 15 min
- antinociceptive activity (licking latency, cold plate test) ([4]; oxaliplatin-treated mice, day 15, single oral 1 mg/kg): but not 1 or 3 mg/kg
- endurance time (number of falls per 30 seconds) (mice [7]; [11]): did not modify the endurance time

Compound: Cc1ccc(NC(=O)/C=C/c2ccco2)cc1 [PAM-2, (E)-3-furan-2-yl-N-p-tolyl-acrylamide]
- LogBBB [2]: 0.09
- LogP [2]: 2.96
- active dose (antinociceptive activity) [3]: 3 mg/kg
- IC50 (rat α7 nAChR [9]; read-out: potency at rα7 nAChRs (IC50 as printed)): 12 µM
- maximal efficacy at rα7 nAChRs (rat α7 nAChR [9]): 135% ± 4%
- IC50 (human CaV2.2 channel [10]): 89 µM
